Results published in the array DNA melting data of Ke et al. (doi:10.1101/2024.01.08.574731).

What was measured:
[1] = melting temperature; fluorescence melt of hairpins on a sequencing array, two-state fit, raised by 9.35 °C to match UV melts; settings: sodium 0.088 M
Procedure, shortened: (§1)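 Melting temperature and folding enthalpy were derived from bootstrapped two-state fits. The fitted temperatures were raised by 9.35 °C to agree with UV melts, and four replicates were combined by inverse variance. The underlying data were Cy3 fluorescence images of library hairpins, with annealed Cy3 and quencher oligos, on a sequenced MiSeq flow cell in 50 mM Na-HEPES pH 8.0, 25 mM NaCl, taken in 2.5 °C steps up to 60 °C, normalised to pre-quench Cy3 and to control constructs.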

[2] = folding enthalpy; higher = less favourable; fluorescence melt of hairpins on a sequencing array, two-state fit; settings: sodium 0.088 M
Procedure, shortened: as §1

Sequence | Tm [1] | folding enthalpy [2]
CGTTACGGAAACGTACG (((.(((....)))))) | 45.4 °C | -26.3 kcal/mol
CGTTAGAAATAACG (((((....))))) | 37 °C | -20.5 kcal/mol
CGTTCCGGAAACGGCACG (((.(((....))).))) | 48.5 °C | -34.9 kcal/mol
CGTTCCGGAAACGGGACG (((.(((....))).))) | 57.6 °C | -42.9 kcal/mol
CGTTCCGGAAACGGTACG (((.(((....))).))) | 50 °C | -31.5 kcal/mol
CGTTCGAAAGAACG (((((....))))) | 58.2 °C | -30.6 kcal/mol
CGTTCGGAAACGAATACG ((((((....)))..))) | 36.7 °C | -19.2 kcal/mol
CGTTGCCGGAAACGGACG (((..(((....)))))) | 44.3 °C | -13.3 kcal/mol
CGTTGCGGAAACGCCACG (((.(((....))).))) | 49.5 °C | -29.8 kcal/mol
CGTTTACGGAAACGTACG (((..(((....)))))) | 40.1 °C | -19.2 kcal/mol
CGTTTCCGGAAACGGACG (((..(((....)))))) | 49.3 °C | -17.1 kcal/mol
CGTTTCGGAAACGAGACG (((.(((....))).))) | 49.1 °C | -24.9 kcal/mol
CGTTTCGGAAACGATACG (((.(((....))).))) | 45.6 °C | -33.6 kcal/mol
CTAGGGAAACCTAG (((((....))))) | 39.4 °C | -17.2 kcal/mol
CTCAGGAAACTGAG (((((....))))) | 46.3 °C | -22.6 kcal/mol
CTCCTGAAAAGGAG (((((....))))) | 51.2 °C | -20.3 kcal/mol
CTGATGAAAATCAG (((((....))))) | 43.4 °C | -22 kcal/mol
CTGCGGAAACGCAG (((((....))))) | 61.8 °C | -31.6 kcal/mol
CTTACGAAAGTAAG (((((....))))) | 49.2 °C | -19.3 kcal/mol
GAAAAACGAAAGTTCTTC (((.(((....))).))) | 28.2 °C | -13.4 kcal/mol
GAAAACCGAAAGGTCTTC (((.(((....))).))) | 35.8 °C | -18.9 kcal/mol
GAAAACGAAAGTTGCTTC ((((((....)))..))) | 33.1 °C | -19.8 kcal/mol
GAAAAGCCGAAAGGCTTC (((..(((....)))))) | 36.8 °C | -7.3 kcal/mol

Sequence | Tm [1] | folding enthalpy [2]
GAAAAGGCGAAAGCCTTC (((..(((....)))))) | 38.9 °C | -9.06 kcal/mol
GAAAAGGGAAACCTTTCC (.(((((....))))).) | 27.7 °C | -13.9 kcal/mol
GAAAATGAAAATTTTC ((((((....)))))) | 38.6 °C | -23.1 kcal/mol
GAAAATGGAAACATTTCC (.(((((....))))).) | 28.6 °C | -17 kcal/mol
GAAACAGAAATGTTTC ((((((....)))))) | 45.9 °C | -28.5 kcal/mol
GAAACCCCGAAAGGGTTC (((..(((....)))))) | 35.7 °C | -14 kcal/mol
GAAACCGAAAGGTGGTTC ((((((....)))..))) | 32.3 °C | -11.8 kcal/mol
GAAACCGAAAGGTTCTTC ((((((....)))..))) | 54.4 °C | -22.5 kcal/mol
GAAACCGAAAGGTTTTC ((((((....))).))) | 50.6 °C | -17.3 kcal/mol
GAAACCGGAAACAGTTTC (((((.(....).))))) | 30.8 °C | -25 kcal/mol
GAAACCGGAAACGATTTC ((((.((....)).)))) | 34 °C | -28.9 kcal/mol
GAAACCGGAAACGGTTTC (((((((....))))))) | 65.7 °C | -39 kcal/mol
GAAACGGGAAACTGTTTC (((((.(....).))))) | 44.9 °C | -27.5 kcal/mol
GAAACTGAAAAGTTTC ((((((....)))))) | 50.4 °C | -31.5 kcal/mol
GAAAGACGAAAGTCCTTC (((.(((....))).))) | 32.8 °C | -15.6 kcal/mol
GAAAGAGCGAAAGCTTTC (((..(((....)))))) | 32.5 °C | -13.8 kcal/mol
GAAAGCCCGAAAGGGTTC (((..(((....)))))) | 27.9 °C | -10.6 kcal/mol
GAAAGCGAAAGCTGTTTC ((((((....)))..))) | 32 °C | -9.68 kcal/mol
GAAAGCGAAAGCTTGTTC ((((((....)))..))) | 36.8 °C | -12.5 kcal/mol
GAAAGCGGAAACGTTTTC ((((.((....)).)))) | 42.4 °C | -30.5 kcal/mol
GAAAGGAAACTTTC (((((....))))) | 30.4 °C | -16.9 kcal/mol
GAAAGGGCGAAAGCCTTC (((..(((....)))))) | 24.8 °C | -9.82 kcal/mol
GAAAGGGGAAACCCTCTC ((.((((....)))).)) | 26.8 °C | -17.3 kcal/mol

Sequence | Tm [1] | folding enthalpy [2]
GAAAGTGGAAACGCTTTC (((((.(....).))))) | 44.2 °C | -27.6 kcal/mol
GAAATACGAAAGTACTTC (((.(((....))).))) | 29.5 °C | -15.7 kcal/mol
GAAATCCGAAAGGAATTC (((.(((....))).))) | 40.9 °C | -28.1 kcal/mol
GAAATCGGAAACGACTTC (((.(((....))).))) | 32.4 °C | -24.8 kcal/mol
GAAATCGGAAACGGTTTC ((((.((....)).)))) | 46.5 °C | -31.6 kcal/mol
GAAATGAAAATTTC (((((....))))) | 30.1 °C | -12.2 kcal/mol
GAAATGCGAAAGCACTTC (((.(((....))).))) | 40.7 °C | -17.1 kcal/mol
GAAATGCGAAAGCATTC (((.(((....)))))) | 45.6 °C | -10.9 kcal/mol
GAAATGGCGAAAGCCTTC (((..(((....)))))) | 23 °C | -7.87 kcal/mol
GAAATGGGAAACCATTTC (((((((....))))))) | 53.9 °C | -37.5 kcal/mol
GAACAAGAAATTGTTC ((((((....)))))) | 45.1 °C | -26.4 kcal/mol
GAACACGAAAGTGATTC ((((((....))).))) | 37.2 °C | -18.1 kcal/mol
GAACACGAAAGTGCGTTC ((((((....)))..))) | 31.2 °C | -13 kcal/mol
GAACACGAAAGTGTCTTC ((((((....)))..))) | 52.8 °C | -24.3 kcal/mol
GAACACGAAAGTGTGTTC ((((((....)))..))) | 50 °C | -17.8 kcal/mol
GAACACGGAAACGTGTCC (.(((((....))))).) | 45.2 °C | -11.2 kcal/mol
GAACATGGAAACGTGTTC (((((.(....).))))) | 44.8 °C | -40.1 kcal/mol
GAACCCGAAAGGGACTTC ((((((....)))..))) | 42.9 °C | -20.2 kcal/mol
GAACCCGAAAGGGATTC ((((((....))).))) | 46.4 °C | -14.4 kcal/mol
GAACCCGAAAGGGCTTTC ((((((....)))..))) | 33.8 °C | -10.4 kcal/mol
GAACCCGAAAGGGTCTTC ((((((....)))..))) | 61.9 °C | -22.8 kcal/mol
GAACCTGGAAACAGGTCC (.(((((....))))).) | 40.9 °C | -15.9 kcal/mol
GAACCTGGAAACAGGTTC (((((((....))))))) | 65.5 °C | -36.9 kcal/mol

Sequence | Tm [1] | folding enthalpy [2]
GAACGACGAAAGTCTTC (((.(((....)))))) | 34.8 °C | -15.3 kcal/mol
GAACGCCGAAAGGCATTC (((.(((....))).))) | 43.3 °C | -17.8 kcal/mol
GAACGCCGAAAGGCTTTC (((.(((....))).))) | 44.2 °C | -17.9 kcal/mol
GAACGCGAAAGCGGGTTC ((((((....)))..))) | 47.1 °C | -11.9 kcal/mol
GAACGCGAAAGCGTATTC ((((((....)))..))) | 35.8 °C | -7.69 kcal/mol
GAACGCGAAAGCGTCTTC ((((((....)))..))) | 62.6 °C | -21.6 kcal/mol
GAACGCGAAAGCGTTTC ((((((....))).))) | 57.7 °C | -10.7 kcal/mol
GAACGGCCGAAAGGCTTC (((..(((....)))))) | 21.1 °C | -7.62 kcal/mol
GAACGGGGAAACCCGTTC (((((((....))))))) | 67.9 °C | -34.2 kcal/mol
GAACGTGAAAACGTTC ((((((....)))))) | 58.1 °C | -34 kcal/mol
GAACGTGGAAACACGCTC ((.((((....)))).)) | 44 °C | -18.2 kcal/mol
GAACGTGGAAACACGTTC (((((((....))))))) | 66.3 °C | -31.6 kcal/mol
GAACTCGGAAACAAGTTC (((((.(....).))))) | 34 °C | -22.7 kcal/mol
GAACTCGGAAACGAATTC (((.(((....))).))) | 31.7 °C | -27.5 kcal/mol
GAACTGCGAAAGCACTTC (((.(((....))).))) | 28.4 °C | -10.9 kcal/mol
GAACTGGGAAACTAGTTC (((((.(....).))))) | 42.4 °C | -37.9 kcal/mol
GAACTTGAAAAAGTTC ((((((....)))))) | 49.7 °C | -28.8 kcal/mol
GAAGAACGAAAGTTGTTC (((.(((....))).))) | 41.4 °C | -32.7 kcal/mol
GAAGACACGAAAGTGTTC (((..(((....)))))) | 31.9 °C | -10.1 kcal/mol
GAAGACCGAAAGGTATTC (((.(((....))).))) | 50.8 °C | -32.5 kcal/mol
GAAGACCGAAAGGTTTC (((.(((....)))))) | 37 °C | -13.9 kcal/mol
GAAGACGAAAGTCTTC ((((((....)))))) | 64.5 °C | -37.7 kcal/mol
GAAGAGCGAAAGCTGTTC (((.(((....))).))) | 49.2 °C | -24.9 kcal/mol
